Data set [1] relates to Trypanosoma cruzi. The data set is described as follows: Trypanocidal activity against bloodstream trypomastigote stage of Trypanosoma cruzi Y assessed as induction of parasite lysis after 24 hrs by Neubauer chamber based cell counting method. In kind it is functional, organism-based. A digest of the protocol:
(§1)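 Y-strain bloodstream trypomastigotes at 5 × 10^6 cells per ml in DME medium plus 10% blood (some runs in DMES without blood), mixed 1:1 with compound diluted in DME at twice final concentration. DMSO final ≤0.1%. Incubated at 4 °C. Cells counted after 24 h; IC50 taken as the concentration giving 50% parasite lysis.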

Data set [2] has as its system Trypanosoma cruzi. The data set is described as follows: Potency index, ratio of benznidazole IC50 to test compound IC50 for bloodstream trypomastigote stage of Trypanosoma cruzi Y. In kind it is functional.
The nature of data set [3]: Cytotoxicity against Swiss mouse peritoneal macrophages after 24 hrs by Prestoblue assay. In kind it is cell-based, Peritoneal macrophage. The following applies: read-out: LC50.
Data set [4] is described as follows: Selectivity index, ratio of LC50 for Swiss mouse peritoneal macrophages to IC50 for bloodstream trypomastigote stage of Trypanosoma cruzi Y. Type of data set: toxicity. The note with it: read-out: Ratio LC50/IC50. A digest of the protocol: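 Y strain bloodstream trypomastigotes at 5 × 10^6 cells/ml in DME plus 10% blood, mixed 1:1 with compound at twice the final concentration, 24 h at 4 °C, counted; IC50 = 50% lysis. […] Index = LC50/IC50. DMSO final ≤0.1%.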

For data set [5], the system named is Trypanosoma cruzi. The experiment in a line: Trypanocidal activity against trypomastigote stage of Trypanosoma cruzi. Type of data set: functional, organism-based. An outline of the steps:
as §1

In data set [6] the test system is Trypanosoma cruzi. The data set is described as follows: Trypanocidal activity against bloodstream trypomastigote stage of Trypanosoma cruzi Y isolated from parasite infected Swiss mouse assessed as induction of parasite lysis after 24 hrs by Neubauer chamber based cell counting method. Type of data set: functional, organism-based. An outline of the steps: as §1

Each structure is given as a SMILES string. Bounds are passed on as bounds.

By IC50 is commonly meant the concentration at which inhibition is half-maximal. On to `CCCCCCn1cnc2c3ccccc3c3c(c21)CCC(C)(C)O3`, for which the half-inhibitory concentration (IC50) in the data set on Trypanosoma cruzi [1] came to 31.5 µM. For the same compound, in the data set on Trypanosoma cruzi [2], the “Ratio IC50” value is 3.2. For the same compound, the CC50 at 24 h in data set [3] came out at 422 µM. In addition, the selectivity ratio in data set [4] turned out to be 13.4. Taken in the same sequence, the figures for `CCCCCCn1cnc2c3c(c4ccccc4c21)OC(C)(C)CC3` were 42.5 µM, 2.2, 117 µM and 2.7. For `CC1(C)CCc2c(c3ccccc3c3nc(-c4ccc(Cl)cc4Cl)[nH]c23)O1`, the IC50 with Trypanosoma cruzi [1] is greater than 4000 µM.

As to `CC1(C)CCc2c(c3ccccc3c3nc[nH]c23)O1`, in the data set with Trypanosoma cruzi [1], the IC50 amounted to 89.5 µM.

Regarding `CCCCCCCCn1cnc2c3ccccc3c3c(c21)CCC(C)(C)O3`, the IC50 with Trypanosoma cruzi [1] came to 180 µM. With `CCCCCCCCn1cnc2c3c(c4ccccc4c21)OC(C)(C)CC3`, in the data set with Trypanosoma cruzi [1], the half-maximal inhibitory concentration (IC50) stood at 376 µM. The same measure, in the same setting: the same measure for `CCCCn1cnc2c3ccccc3c3c(c21)CCC(C)(C)O3`: 123 µM. Still for that read-out and setting: the value for `CCCCCCCCCCCCn1cnc2c3ccccc3c3c(c21)CCC(C)(C)O3` was 192 µM; that for `CCCCCn1cnc2c3ccccc3c3c(c21)CCC(C)(C)O3` was 124 µM.

As to `CC1(C)CCc2c(c3ccccc3c3nc(-c4ccccc4)[nH]c23)O1`, 37 µM corresponded to half-maximal inhibition in the data set with Trypanosoma cruzi [5] (IC50). As for `Cc1cccc(-c2nc3c([nH]2)c2c(c4ccccc43)OC(C)(C)CC2)c1`, in the data set on Trypanosoma cruzi [1], the 50% inhibitory concentration (IC50) was determined as 37.5 µM. On the same count and under the same terms, the same measure for `CCCn1cnc2c3c(c4ccccc4c21)OC(C)(C)CC3`: 99.7 µM; for `CCCCCCCCCCCCn1cnc2c3c(c4ccccc4c21)OC(C)(C)CC3`: greater than 500 µM. The same measure, in the same setting: the value for `CCCCCCCn1cnc2c3ccccc3c3c(c21)CCC(C)(C)O3` was 99 µM. With `CC1(C)CCc2c(c3ccccc3c3nc(-c4cccs4)[nH]c23)O1`, the concentration for half-maximal inhibition (IC50) in the data set with Trypanosoma cruzi [1] worked out at 170 µM.

With `CC1(C)CCc2c(c3ccccc3c3nc(-c4ccc(C(F)(F)F)cc4)[nH]c23)O1`, the IC50 in the data set on Trypanosoma cruzi [1] was 250 µM. Regarding `COc1ccc(-c2nc3c([nH]2)c2c(c4ccccc43)OC(C)(C)CC2)cc1`, the 50% inhibitory concentration (IC50) with Trypanosoma cruzi [1] came to 250 µM. The same measure, in the same setting: the value for `CC1(C)CCc2c(c3ccccc3c3nc(-c4ccc([N+](=O)[O-])cc4)[nH]c23)O1` was 250 µM; that for `CCCn1cnc2c3ccccc3c3c(c21)CCC(C)(C)O3` was 172 µM. Still for that read-out and setting: the value for `COc1ccccc1-c1nc2c([nH]1)c1c(c3ccccc32)OC(C)(C)CC1` was greater than 6500 µM; that for `CCCCCCCCCn1cnc2c3c(c4ccccc4c21)OC(C)(C)CC3` was 195 µM. On the same count and under the same terms, the value for `CCCCCCCCCn1cnc2c3ccccc3c3c(c21)CCC(C)(C)O3` was 295 µM; that for `CCCCCn1cnc2c3c(c4ccccc4c21)OC(C)(C)CC3` was 92.7 µM; that for `COc1cc(-c2nc3c([nH]2)c2c(c4ccccc43)OC(C)(C)CC2)ccc1O` was 252 µM. For `CC1(C)CCc2c(c3ccccc3c3nc(-c4ccccc4C#N)[nH]c23)O1`, the IC50 in the data set on Trypanosoma cruzi [1] is greater than 6500 µM. In the case of `CC1(C)CCc2c(c3ccccc3c3nc(-c4cccc5ccccc45)[nH]c23)O1`, the concentration for half-maximal inhibition (IC50) in the data set with Trypanosoma cruzi [1] came out at 1680 µM.

In the case of `Cc1ccc(-c2nc3c([nH]2)c2c(c4ccccc43)OC(C)(C)CC2)cc1`, the concentration for half-maximal inhibition (IC50) with Trypanosoma cruzi [6] was found to be 37.5 µM. Consider `CCCCn1cnc2c3c(c4ccccc4c21)OC(C)(C)CC3`, for which the IC50 with Trypanosoma cruzi [1] is 106 µM. For `CCCCCCCn1cnc2c3c(c4ccccc4c21)OC(C)(C)CC3`, in the data set with Trypanosoma cruzi [1], the IC50 came out at 407 µM.

As to `CC1(C)CCc2c(c3ccccc3c3nc(-c4c(Cl)cccc4Cl)[nH]c23)O1`, the IC50 in the data set on Trypanosoma cruzi [1] is 2120 µM.

Values taken from ChEMBL document CHEMBL4261506, “Synthesis and biological evaluation of N-alkyl naphthoimidazoles derived from β-lapachone against Trypanosoma cruzi bloodstream trypomastigotes” (Medchemcomm, 2017).
